In brackets after ≈: the same amount, converted by molar mass.
Columns and labels:
[1] = system: carbapenems-resistant Klebsiella pneumoniae NDM-1+ (14–3335); experiment: Antibacterial activity, microdilution method; format: cell-based; conditions: for MIC, KPNDM-1+: MDR clinical isolate, microdilution; for MIC: Klebsiella pneumoniae, read-out: MIC, KPNDM-1+
In short: (§1)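 Drug-resistant clinical isolates from a university hospital, tested by broth microdilution in Mueller Hinton medium. Test compounds at 200, 100, 50, 25, 12.5, 6.25 and 3.12 μg/mL. Levofloxacin positive control at the same concentrations; DMSO (6%–0.09%, v/v) negative control. MIC taken as the lowest concentration inhibiting bacterial growth. Three repeat experiments.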

[2] = system: carbapenems-resistant Klebsiella pneumoniae (OXA-48 positive); experiment: Antibacterial activity, microdilution method; format: cell-based; conditions: for MIC, KPRO: MDR clinical isolate, microdilution; for MIC: Klebsiella pneumoniae, read-out: MIC, KPRO
In short: as §1

[3] = system: Klebsiella pneumoniae producer of ESBL (14–2081); experiment: Antibacterial activity, microdilution method; format: cell-based; conditions: for MIC, KPPB: MDR clinical isolate, microdilution; for MIC: Klebsiella pneumoniae, read-out: MIC, KPPB
In short: as §1

[4] = system: Methicillin-Resistant Staphylococcus aureus (14–2095); experiment: Antibacterial activity, microdilution method; format: cell-based; conditions: for MIC, MRSA: MDR clinical isolate, microdilution; for MIC: Staphylococcus aureus, MRSA, read-out: MIC, MRSA
In short: as §1

[5] = system: Linezolid-resistant Staphylococcus epidermidis (14–583); experiment: Antibacterial activity, microdilution method; format: cell-based; conditions: for MIC, LRSE: MDR clinical isolate, microdilution; for MIC: Staphylococcus epidermidis, read-out: MIC, LRSE
In short: as §1

[6] = system: P. aeruginosa resistant to carbapenems (13–1391); experiment: Antibacterial activity, microdilution method; format: cell-based, Pseudomonas aeruginosa; conditions: for MIC, PARC: MDR clinical isolate, microdilution; for MIC: Pseudomonas aeruginosa, read-out: MIC, PARC
In short: as §1

[7] = system: Vancomycin-resistant Enterococcus faecium (10–984); experiment: Antibacterial activity, microdilution method; format: cell-based; conditions: for MIC, VREF: MDR clinical isolate, microdilution; for MIC: Enterococcus faecium, read-out: MIC, VREF
In short: as §1

[8] = system: Escherichia coli producing extended-spectrum beta-lactamase (14–2081); experiment: Antibacterial activity, microdilution method; format: cell-based; conditions: for MIC, ECPB: MDR clinical isolate, microdilution; for MIC: Escherichia coli, read-out: MIC, ECPB
In short: as §1

[9] = system: Carbapenems-resistant Acinetobacter baumannii (12–666); experiment: Antibacterial activity, microdilution method; format: cell-based; conditions: for MIC, CRAB: MDR clinical isolate, microdilution; for MIC: Acinetobacter baumannii, read-out: MIC, CRAB
In short: as §1

[10] = system: HepG2 (hepatocellular) cells; experiment: Cytotoxic activity, Cell Titer 96 proliferation kit; format: cell-based, human; conditions: for IC50, HepG2: HepG2 cells; for IC50: Homo sapiens, HepG2, read-out: IC50, HepG2
In short: (§2)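 Cells grown in DMEM with 10% fetal bovine serum and 2 mM glutamine at 37 °C under 5% CO2. Test compounds at 100, 10, 1, 0.1 and 0.01 μg/mL for a dose-response curve. Viability read with a Cell Titer 96 aqueous kit by absorbance at 450 nm. Paclitaxel reference. Triplicates in three independent experiments; IC50 by regression analysis.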

PC3 (prostate) cells = experiment: Cytotoxic activity, Cell Titer 96 proliferation kit; format: cell-based, human; conditions: for IC50, PC3: PC3 cells; for IC50: Homo sapiens, PC-3, read-out: IC50, PC3
In short: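 PC3 cells kept in RPMI-1640 at 37 °C under 5% CO2. Dose-response over 100, 10, 1, 0.1 and 0.01 μg/mL test compound. Viability measured with a Cell Titer 96 aqueous kit by absorbance at 450 nm. Paclitaxel reference. Triplicates in three independent experiments; IC50 derived by regression analysis.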

A549 (lung) cells = experiment: Cytotoxic activity, Cell Titer 96 proliferation kit; format: cell-based, human; conditions: for IC50, A549: A549 cells; for IC50: Homo sapiens, A549, read-out: IC50, A549
In short: as §2

HeLa (cervical) cells = experiment: as above; format: cell-based, human; conditions: for IC50, Hela: HeLa cells; for IC50: Homo sapiens, HeLa, read-out: IC50, Hela
In short: as §2

[11] = system: Hep3B (hepatocellular) cells; experiment: as above; format: cell-based, human; conditions: for IC50, Hep3B: Hep3B cells; for IC50: Homo sapiens, Hep3B, read-out: IC50, Hep3B
In short: as §2

[12] = system: immortalized human hepatocytes (IHH); format: cell-based; conditions: for IC50, IHH: non-cancerous control cells IHH; for IC50: Homo sapiens, Hepatocyte, read-out: IC50, IHH
In short: as §2

MCF7 (breast) cells = experiment: Cytotoxic activity, Cell Titer 96 proliferation kit; format: cell-based, human
In short: as §2

[13] = system: hepatocellular carcinoma lines; experiment: Selectivity Index on hepatocellular carcinoma lines versus IHH; format: cell-based, human; conditions: HepG2 and Hep3B versus IHH
P. aeruginosa = conditions: Vernonia auriculifera screening; ref Kiplimo et al., 2011; cited from earlier work

CCCCCCCCCCCCCCCCCCCCCCCC(=O)OCC(COC(C)=O)OC(C)=O (stereo not drawn) [2Ac, 3-(tetracosanoyloxy) propane-1,2-diyl diacetate]
MIC, KPNDM-1+ [1]: 200 µg/mL
MIC, KPRO [2]: >200 µg/mL
MIC, KPPB [3]: >200 µg/mL
MIC, MRSA [4]: >200 µg/mL
MIC, LRSE [5]: 200 µg/mL
MIC, PARC [6]: 200 µg/mL
MIC, VREF [7]: 200 µg/mL
MIC, ECPB [8]: >200 µg/mL
MIC, CRAB [9]: 100 µg/mL

CC[C@H](CC[C@@H](C)[C@H]1CC[C@H]2[C@@H]3CC=C4C[C@@H](O[C@@H]5O[C@H](COC(C)=O)[C@@H](OC(C)=O)[C@H](OC(C)=O)[C@H]5OC(C)=O)CC[C@]4(C)[C@H]3CC[C@]12C)C(C)C [3Ac, β-sitosteryl β-D-tetraacetyl glucopyranoside]
MIC, KPNDM-1+ [1]: >200 µg/mL
MIC, KPRO [2]: 200 µg/mL (≈ 268 µM)
IC50, HepG2 [10]: 50 ± 3 µg/mL (≈ 67.1 µM)
MIC, KPPB [3]: >200 µg/mL
MIC, MRSA [4]: >200 µg/mL
IC50, PC3 (PC3 (prostate) cells): 43 ± 4 µg/mL (≈ 57.7 µM)
IC50, A549 (A549 (lung) cells): 87 ± 8 µg/mL (≈ 117 µM)
MIC, LRSE [5]: >200 µg/mL
IC50, Hela (HeLa (cervical) cells): 63 ± 7 µg/mL (≈ 84.6 µM)
MIC, PARC [6]: 200 µg/mL (≈ 268 µM)
MIC, VREF [7]: 200 µg/mL (≈ 268 µM)
MIC, ECPB [8]: >200 µg/mL
IC50, Hep3B [11]: 49 ± 4 µg/mL (≈ 65.8 µM)
IC50, IHH [12]: 78 ± 7 µg/mL (≈ 105 µM)
MIC, CRAB [9]: 200 µg/mL (≈ 268 µM)

CC(=O)OC[C@H]1O[C@@H](O[C@H]2CC[C@]3(C)[C@H]4CC=C5[C@@H]6[C@@H](C)[C@H](C)CC[C@]6(C)CC[C@@]5(C)[C@]4(C)CC[C@H]3C2(C)C)[C@H](OC(C)=O)[C@@H](OC(C)=O)[C@@H]1OC(C)=O [4Ac, α-amyrin tetraacetyl 3-O-β-D-glucopyranoside]
IC50, HepG2 [10]: >100 µg/mL
IC50, PC3 (PC3 (prostate) cells): >100 µg/mL
IC50, A549 (A549 (lung) cells): >100 µg/mL
IC50, Hela (HeLa (cervical) cells): >100 µg/mL
IC50, Hep3B [11]: >100 µg/mL
IC50, IHH [12]: >100 µg/mL
IC50, MCF7 (MCF7 (breast) cells): >100 µg/mL

CC(=O)O[C@H]1C(=O)[C@@]2(C)[C@H]([C@H](OC(=O)c3ccccc3)[C@]3(O)C[C@H](OC(=O)[C@H](O)[C@@H](NC(=O)c4ccccc4)c4ccccc4)C(C)=C1C3(C)C)[C@]1(OC(C)=O)CO[C@@H]1C[C@@H]2O [Paclitaxel, reference compound]
IC50 [10]: 0.064 µg/mL (≈ 0.0749 µM)
IC50 (PC3 (prostate) cells): 0.0102 µg/mL (≈ 0.0119 µM)
IC50 (A549 (lung) cells): 0.00512 µg/mL (≈ 0.006 µM)
IC50 (HeLa (cervical) cells): 0.00478 µg/mL (≈ 0.0056 µM)
IC50 [11]: 0.033 µg/mL (≈ 0.0386 µM)
IC50 [12]: 0.0794 µg/mL (≈ 0.093 µM)

CCCCCCCCCCCCCCCCCCCCCCCC(=O)OCC(O)CO (stereo not drawn) [compound 2, 2,3-dihydroxypropyl tetracosanoate]
MIC [1]: 200 µg/mL (≈ 452 µM)
MIC [2]: 200 µg/mL (≈ 452 µM)
IC50 [10]: 75 ± 6 µg/mL (≈ 169 µM)
MIC [3]: > 200 µg/mL
MIC [4]: > 200 µg/mL
IC50 (PC3 (prostate) cells): 75 ± 5 µg/mL (≈ 169 µM)
IC50 (A549 (lung) cells): > 100 µg/mL
MIC [5]: 200 µg/mL (≈ 452 µM)
IC50 (HeLa (cervical) cells): 82 ± 8 µg/mL (≈ 185 µM)
MIC [6]: 200 µg/mL (≈ 452 µM)
MIC [7]: 200 µg/mL (≈ 452 µM)
Selectivity Index (SI) on hepatocellular carcinoma lines [13]: greater than 1
MIC [8]: > 200 µg/mL
IC50 [11]: 73 ± 7 µg/mL (≈ 165 µM)
IC50 [12]: 100 µg/mL (≈ 226 µM)
MIC [9]: 200 µg/mL (≈ 452 µM)

C[C@H]1COc2c(N3CCN(C)CC3)c(F)cc3c(=O)c(C(=O)O)cn1c23 [levofloxacin, reference compound]
MIC [1]: > 50 µg/mL
MIC [2]: > 50 µg/mL
MIC [3]: > 50 µg/mL
MIC [4]: 12.5 µg/mL (≈ 34.6 µM)
MIC [5]: 6.25 µg/mL (≈ 17.3 µM)
MIC [6]: 12.5 µg/mL (≈ 34.6 µM)
MIC [7]: 12.5 µg/mL (≈ 34.6 µM)
MIC [8]: 12.5 µg/mL (≈ 34.6 µM)
MIC [9]: 12.5 µg/mL (≈ 34.6 µM)

C[C@H]1[C@H](C)CC[C@]2(C)CC[C@]3(C)C(=CC[C@@H]4[C@@]5(C)CC[C@H](O)C(C)(C)[C@@H]5CC[C@]43C)[C@H]12 [α-amyrin]
MIC, P. aeruginosa (P. aeruginosa): 1000 µg/mL (≈ 2340 µM)

From publication PMC7475184 (Heliyon, 2020)
